Measurements collected from several papers.
Effect on: microbial growth

SMILES	organism	test	system	setting	MIC
CC1=CC(=O)[C@H]2O[C@]1(C)O[C@H]([C@H](C)/C=C(C)/C=C/C(O)=C1/C(=O)CNC1=O)[C@H]2C	Bacillus anthracis	–	34F2	–	6.25 µM
CC1=NN(CNc2ccccc2[N+](=O)[O-])C(=O)C1=NNn1c(-c2ccccc2)nc2ccccc2c1=O	Vibrio cholerae	broth dilution	–	24 h	50.4 µM
CNC(=O)[C@@H](C)[C@H]1C(=O)/C(=C(O)/C=C/C(C)=C/[C@@H](C)[C@H]2O[C@@]3(C)O[C@H](C=C[C@@]34CO4)[C@@H]2C)C(=O)N1[C@@H]1CC[C@H](O)[C@H](C)O1	Bacillus anthracis	–	34F2	–	> 100 µM
CCCCCCCC(=O)NP(=O)(O)O	Bacillus anthracis	–	STERNE34F2	–	> 200 µg/mL
CC1=CC[C@H]2O[C@]1(C)O[C@H]([C@H](C)/C=C(C)/C=C/C(O)=C1/C(=O)CNC1=O)[C@H]2C	Bacillus anthracis	–	34F2	–	3.13 µM
CC(=O)NCN1N=C(C)C(=NNn2c(-c3ccccc3)nc3ccccc3c2=O)C1=O	Vibrio cholerae	broth dilution	–	24 h	59.9 µM
CN[C@@H]1[C@H](O)[C@H](NC)[C@H]2O[C@@]3(O)C(=O)C[C@@H](C)O[C@H]3O[C@@H]2[C@H]1O	Streptococcus pyogenes	broth dilution	ATCC700294	–	25 µg/mL
O=C(CCCCCCCCCCOc1ccccc1)CP(=O)(O)O	Bacillus anthracis	–	STERNE34F2	–	> 200 µg/mL
CC(/C=C/C(O)=C1/C(=O)CNC1=O)=C\[C@@H](C)[C@H]1O[C@@]2(C)O[C@H](C(=O)[C@@H]3O[C@@]32C)[C@@H]1C	Bacillus anthracis	–	34F2	–	12.5 µM
O=C1NN=C(N=Cc2ccc(O)cc2O)C1=NNn1c(-c2ccccc2)nc2ccccc2c1=O	Vibrio cholerae	broth dilution	–	24 h	53.5 µM
CCCCCC/C=C\CCCCCCCCCC(=O)NP(=O)(O)O	Bacillus anthracis	–	STERNE34F2	–	100 µg/mL
CC1=NN(CNC(=O)c2ccccn2)C(=O)C1=NNn1c(-c2ccccc2)nc2ccccc2c1=O	Vibrio cholerae	broth dilution	–	24 h	52 µM
CCCCCCCCCCCC(=O)C(F)(F)P(=O)(O)O	Bacillus anthracis	–	STERNE34F2	–	200 µg/mL
